Measured values as given in ChEMBL document CHEMBL5058577, “EUbOPEN Chemogenomics Library 2 (Multiplex)” (2022).

System: HEK-293T
Test: Multiplex assay against HEK293T
Assay type: toxicity, cell-based
Conditions: human
Outline: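 Cells stained live at seeding with Hoechst33342, BioTracker Green Microtubule Cytoskeleton Dye, MitoTracker Red and Annexin V Alexa Fluor 680 were imaged on a CQ1 microscope at 37°C and 5% CO2 after compound addition. Their classification by CellPathfinder machine-learning gating ran from Hoechst high-intensity objects versus normal cells, to healthy, pyknosed or fragmented nuclei among normal cells, to mitotic or apoptotic among pyknosed cells. Tubulin, mitochondrial-mass and membrane-permeability phenotypes are per cents of healthy-nucleus cells.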

[1] = 12 h, 1 µM, compound concentration 1 uM, replicate 1
[2] = 12 h, 1 µM, compound concentration 1 uM, replicate 2
[3] = 12 h, 10 µM, compound concentration 10 uM, replicate 1
[4] = 12 h, 10 µM, compound concentration 10 uM, replicate 2
[5] = 24 h, 1 µM, compound concentration 1 uM, replicate 1
[6] = 24 h, 1 µM, compound concentration 1 uM, replicate 2
[7] = 24 h, 10 µM, compound concentration 10 uM, replicate 1
[8] = 24 h, 10 µM, compound concentration 10 uM, replicate 2
[9] = 48 h, 1 µM, compound concentration 1 uM, replicate 1
[10] = 48 h, 1 µM, compound concentration 1 uM, replicate 2
[11] = 48 h, 10 µM, compound concentration 10 uM, replicate 1
[12] = 48 h, 10 µM, compound concentration 10 uM, replicate 2

O=C(O)CCC/C=C\CC1C(O)CC(O)C1/C=C/C(O)COc1cccc(Cl)c1 (stereo not drawn) [CLOPROSTENOL]
Population Apoptotic (%) [1]: 31% | Population Fragmented Nuclei (%) [1]: 7% | Population Healthy Nuclei (%) [1]: 81% | Population Hoechst High Intensity Objects (%) [1]: 9% | Population Membrane Permeable-Phenotype (%) [1]: 0% | Population Mitochondria Different-Phenotype (%) [1]: 44% | Population Mitotic Cells (%) [1]: 68% | Population Normal (%) [1]: 90% | Population Pyknosed Nuclei (%) [1]: 10% | Population Tubulin-Different-Phenotype (%) [1]: 35% | Total Cell Count [1]: 458 | Population Apoptotic (%) [2]: 40% | Population Fragmented Nuclei (%) [2]: 6% | Population Healthy Nuclei (%) [2]: 80% | Population Hoechst High Intensity Objects (%) [2]: 7% | Population Mitochondria Different-Phenotype (%) [2]: 56% | Population Mitotic Cells (%) [2]: 59% | Population Normal (%) [2]: 92% | Population Pyknosed Nuclei (%) [2]: 13% | Population Tubulin-Different-Phenotype (%) [2]: 23% | Total Cell Count [2]: 341 | Population Apoptotic (%) [3]: 45% | Population Fragmented Nuclei (%) [3]: 7% | Population Healthy Nuclei (%) [3]: 77% | Population Hoechst High Intensity Objects (%) [3]: 6% | Population Membrane Permeable-Phenotype (%) [3]: 0% | Population Mitochondria Different-Phenotype (%) [3]: 63% | Population Mitotic Cells (%) [3]: 54% | Population Normal (%) [3]: 93% | Population Pyknosed Nuclei (%) [3]: 14% | Population Tubulin-Different-Phenotype (%) [3]: 41% | Total Cell Count [3]: 395 | Population Apoptotic (%) [4]: 51% | Population Fragmented Nuclei (%) [4]: 8% | Population Hoechst High Intensity Objects (%) [4]: 13% | Population Mitochondria Different-Phenotype (%) [4]: 68% | Population Mitotic Cells (%) [4]: 48% | Population Normal (%) [4]: 86% | Population Tubulin-Different-Phenotype (%) [4]: 37% | Total Cell Count [4]: 357 | Population Apoptotic (%) [5]: 22% | Population Fragmented Nuclei (%) [5]: 11% | Population Healthy Nuclei (%) [5]: 76% | Population Hoechst High Intensity Objects (%) [5]: 7% | Population Membrane Permeable-Phenotype (%) [5]: 1% | Population Mitochondria Different-Phenotype (%) [5]: 25% | Population Mitotic Cells (%) [5]: 77% | Population Normal (%) [5]: 92% | Population Pyknosed Nuclei (%) [5]: 11% | Population Tubulin-Different-Phenotype (%) [5]: 28% | Total Cell Count [5]: 612 | Population Apoptotic (%) [6]: 34% | Population Fragmented Nuclei (%) [6]: 7% | Population Healthy Nuclei (%) [6]: 83% | Population Hoechst High Intensity Objects (%) [6]: 5% | Population Membrane Permeable-Phenotype (%) [6]: 0% | Population Mitochondria Different-Phenotype (%) [6]: 37% | Population Mitotic Cells (%) [6]: 65% | Population Normal (%) [6]: 94% | Population Pyknosed Nuclei (%) [6]: 9% | Population Tubulin-Different-Phenotype (%) [6]: 16% | Total Cell Count [6]: 477 | Population Apoptotic (%) [7]: 46% | Population Fragmented Nuclei (%) [7]: 10% | Population Healthy Nuclei (%) [7]: 78% | Population Hoechst High Intensity Objects (%) [7]: 7% | Population Membrane Permeable-Phenotype (%) [7]: 0% | Population Mitochondria Different-Phenotype (%) [7]: 46% | Population Mitotic Cells (%) [7]: 54% | Population Normal (%) [7]: 92% | Population Pyknosed Nuclei (%) [7]: 10% | Population Tubulin-Different-Phenotype (%) [7]: 35% | Total Cell Count [7]: 490 | Population Fragmented Nuclei (%) [8]: 12% | Population Hoechst High Intensity Objects (%) [8]: 11% | Population Mitochondria Different-Phenotype (%) [8]: 55% | Population Mitotic Cells (%) [8]: 53% | Population Normal (%) [8]: 88% | Population Pyknosed Nuclei (%) [8]: 9% | Population Tubulin-Different-Phenotype (%) [8]: 31% | Total Cell Count [8]: 483 | Population Apoptotic (%) [9]: 20% | Population Fragmented Nuclei (%) [9]: 15% | Population Healthy Nuclei (%) [9]: 77% | Population Hoechst High Intensity Objects (%) [9]: 4% | Population Membrane Permeable-Phenotype (%) [9]: 1% | Population Mitochondria Different-Phenotype (%) [9]: 15% | Population Mitotic Cells (%) [9]: 79% | Population Normal (%) [9]: 95% | Population Pyknosed Nuclei (%) [9]: 6% | Population Tubulin-Different-Phenotype (%) [9]: 15% | Total Cell Count [9]: 956 | Population Apoptotic (%) [10]: 28% | Population Fragmented Nuclei (%) [10]: 13% | Population Healthy Nuclei (%) [10]: 81% | Population Hoechst High Intensity Objects (%) [10]: 5% | Population Mitochondria Different-Phenotype (%) [10]: 20% | Population Mitotic Cells (%) [10]: 71% | Population Normal (%) [10]: 94% | Population Pyknosed Nuclei (%) [10]: 5% | Population Tubulin-Different-Phenotype (%) [10]: 11% | Total Cell Count [10]: 703 | Population Apoptotic (%) [11]: 33% | Population Fragmented Nuclei (%) [11]: 16% | Population Healthy Nuclei (%) [11]: 76% | Population Hoechst High Intensity Objects (%) [11]: 7% | Population Membrane Permeable-Phenotype (%) [11]: 0% | Population Mitochondria Different-Phenotype (%) [11]: 32% | Population Mitotic Cells (%) [11]: 66% | Population Normal (%) [11]: 92% | Population Pyknosed Nuclei (%) [11]: 6% | Population Tubulin-Different-Phenotype (%) [11]: 18% | Total Cell Count [11]: 659 | Population Apoptotic (%) [12]: 25% | Population Fragmented Nuclei (%) [12]: 18% | Population Healthy Nuclei (%) [12]: 75% | Population Hoechst High Intensity Objects (%) [12]: 6% | Population Membrane Permeable-Phenotype (%) [12]: 1% | Population Mitochondria Different-Phenotype (%) [12]: 25% | Population Mitotic Cells (%) [12]: 74% | Population Normal (%) [12]: 93% | Population Pyknosed Nuclei (%) [12]: 5% | Total Cell Count [12]: 731
